Data from paper PMC11564280 (Clinical Drug Investigation, 2024).
“Also recorded” adds a separate entry of the source. Read-outs that look alike come from different tables or passages of the source.

Legend:
[1] = Stability of frozen plasma and urine pharmacokinetic samples; parameters: species or system human; settings: stored frozen at − 50 to − 90 °C
[2] = Safety and tolerability in healthy Chinese volunteers; assay type: in vivo, human; settings: 5 mg once daily for 10 days, n = 6
How it was run: (§1)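 Safety assessed at every visit in all randomized participants given ≥1 dose of drug or placebo (oral suspension once daily for 10 days, 3:1 randomization). Covered AE and SAE incidence and severity, vital signs, ECGs, laboratory tests and skin rash. Participants resided on site from day −1 to day 12, with visits on days 14, 16, 20 and 24. Rash graded by CTCAE; relatedness judged by the investigator.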

[3] = cited from earlier work; for mean CL/F on the last study day: mainly white and Black/African American participants
[4] = human plasma; cited from earlier work
[5] = SAD study 5–405 mg; cited from earlier work
[6] = Safety and tolerability in healthy Japanese volunteers; assay type: in vivo, human; settings: for Any AE / Any AE leading to discontinuation / Any SAE / Any possibly related AE / Death / Maculopapular rash: Japanese
How it was run: as §1

[7] = assay type: in vivo, human
How it was run: (§2)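 Healthy males aged 18–50 y, randomized 3:1 to active or placebo (single-blind). Oral suspension given once daily each morning after a ≥10 h fast for 10 days: Japanese cohorts 2.5, 5 or 10 mg, Chinese cohort 5 mg. K2EDTA blood drawn pre-dose and 0.25–12 h post-dose on days 1 and 10, plus 24–336 h. Urine pooled 0–3, 3–6, 6–9, 9–12 and 12–24 h on day 10. Plasma spun 1500g, 4 °C, 10 min; samples stored at −50 to −90 °C.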

[8] = Safety and tolerability, Japanese and Chinese participants together; assay type: in vivo, human
How it was run: as §1

[9] = assay type: in vivo, human; settings: for Ae(0–last), cumulative amount excreted in urine / fe(0–last), fraction of dose excreted unchanged in urine: day 10; for Vd/F / half-life / CL renal: human, po; for Vd/F / half-life: plasma; for Ae(0–last), cumulative amount excreted in urine / fe(0–last), fraction of dose excreted unchanged in urine / CL renal: urine
How it was run: as §2

[10] = Pharmacokinetics, Japanese and Chinese participants together or compared; assay type: in vivo, human
How it was run: as §2

[11] = 2.5 mg once daily for 10 days, n = 6
[12] = 5 mg once daily for 10 days, n = 6
[13] = 10 mg once daily for 10 days, n = 6
[14] = total mitiperstat 2.5, 5 or 10 mg, n = 18
[15] = Chinese, 5 mg oral once daily, day 10, n = 5, urine
[16] = Japanese, 2.5 mg oral once daily, n = 6
[17] = Japanese, 5 mg oral once daily, n = 5
[18] = Japanese, 10 mg oral once daily, n = 3

In the case of C[C@@H](N)c1cc(Cl)ccc1Cn1c(=S)[nH]c(=O)c2[nH]ccc21 [Mitiperstat], the “known stability period of study samples” value ([1]; plasma) is reported as 438 days, the “known stability period of study samples” value ([1]; urine) is reported as 439 days and the “Any AE” value [2] is reported as 2 (33.3) n (%). For the same compound, the “Any AE leading to discontinuation” value [2] was 1 (16.7) n (%), the “Any SAE” value [2] was 0 (0.0) n (%) and the “Any possibly related AE” value [2] was 2 (33.3) n (%). The Death [2] was 0 (0.0) n (%), the Maculopapular rash [2] was 1 (16.7) n (%) and the “dose proportionality of AUC and Cmax” value ([3]; MAD study 5–45 mg, last day of dosing) was “approximately proportional to dose”. The “time to Cmax” value ([3]; healthy participants) was “approximately 1 h”, the “mean CL/F on the last study day” value ([3]; 5 mg) was 22.8 L/h and the “mean CL/F on the last study day” value ([3]; 10 mg) was 20.6 L/h. The “share of drug-related exposure in plasma” value [4] was “approximately 7%”, the “dose proportionality of exposure (average AUC)” value [5] was “increased proportionally with mitiperstat dose” and the “Any AE” value [6, 11] was 1 (16.7) n (%). For the same compound, the “Any AE leading to discontinuation” value [6, 11] was 0 (0.0) n (%), the “Any SAE” value [6, 11] was 0 (0.0) n (%) and the “Any possibly related AE” value [6, 11] was 0 (0.0) n (%). The Death [6, 11] was 0 (0.0) n (%), the Maculopapular rash [6, 11] was 0 (0.0) n (%) and the “Any AE” value [6, 12] was 2 (33.3) n (%). The “Any AE leading to discontinuation” value [6, 12] was 1 (16.7) n (%), the “Any SAE” value [6, 12] was 0 (0.0) n (%) and the “Any possibly related AE” value [6, 12] was 1 (16.7) n (%). For the same compound, the Death [6, 12] was 0 (0.0) n (%), the Maculopapular rash [6, 12] was 1 (16.7) n (%) and the “Any AE” value [6, 13] was 4 (66.7) n (%). The “Any AE leading to discontinuation” value [6, 13] was 3 (50.0) n (%), the “Any SAE” value [6, 13] was 0 (0.0) n (%) and the “Any possibly related AE” value [6, 13] was 3 (50.0) n (%). The Death [6, 13] was 0 (0.0) n (%), the Maculopapular rash [6, 13] was 3 (50.0) n (%) and the “Any AE” value [6, 14] was 7 (38.9) n (%). The “Any AE leading to discontinuation” value [6, 14] was 4 (22.2) n (%), the “Any SAE” value [6, 14] was 0 (0.0) n (%) and the “Any possibly related AE” value [6, 14] was 4 (22.2) n (%). For the same compound, the Death [6, 14] was 0 (0.0) n (%), the Maculopapular rash [6, 14] was 4 (22.2) n (%) and the “day of rash occurrence” value ([6]; Participant receiving 5 mg) was 4 days. The “Ae(0–last), cumulative amount excreted in urine” value (from here on “Ae(0–last) … in urine”) [7, 15] was 2.48 (0.53) mg, the “fe(0–last), fraction of dose excreted unchanged in urine” value [7, 15] was 49.59 (10.62) % and the Vd/F ([7]; human, plasma, po, 5 mg) was 1960 L. For the same compound, the half-life ([7]; human, plasma, po, 5 mg) was 55.4 h, the CL renal ([7]; human, urine, po, 5 mg) was 200 mL/min and the “laboratory results, vital signs or electrocardiograms” value ([8]; Japanese and Chinese, 2.5–10 mg once daily for 10 days) was “No clinically significant trends or shifts from baseline”. The “time to resolution of rash” value ([8]; all cases of rash) was ≤ 1 month, the “day of rash occurrence” value ([8]; the other four participants who experienced rash) was 9 days and the “adverse events of rash of moderate intensity (maculopapular rash, CTCAE grade 2)” value ([8]; three Japanese 10 mg, one Chinese 5 mg) was “Four”. For the same compound, the “Ae(0–last) … in urine” value [9, 16] was 1.20 (0.29) mg, the “fe(0–last), fraction of dose excreted unchanged in urine” value [9, 16] was 47.94 (11.55) % and the “Ae(0–last) … in urine” value [9, 17] was 2.56 (0.72) mg. The “fe(0–last), fraction of dose excreted unchanged in urine” value [9, 17] was 51.14 (14.31) %, the “Ae(0–last) … in urine” value [9, 18] was 6.29 (1.77) mg and the “fe(0–last), fraction of dose excreted unchanged in urine” value [9, 18] was 62.94 (17.71) %. For the same compound, the “dose proportionality of exposure (AUC, Ctrough and Cmax)” value ([9]; Japanese, 2.5–10 mg range) was “dose proportional; also recorded: increased proportionally with dose”, the Vd/F ([9]; 2.5 mg) was 2300 L and the half-life ([9]; 2.5 mg) was 50.2 h. It also gave a Vd/F ([9]; 5 mg) of 2170 L, a half-life ([9]; 5 mg) of 57.8 h and a Vd/F ([9]; 10 mg) of 2250 L. It also gave a half-life ([9]; 10 mg) of 56.4 h, a CL renal ([9]; 2.5 mg) of 248 mL/min and a CL renal ([9]; 5 mg) of 215 mL/min. The CL renal ([9]; 10 mg) was 282 mL/min, the “mean CL/F on the last study day” value ([10]; Japanese and Chinese cohorts receiving 5 mg) was 25.3 L/h and the “time to steady state” value ([10]; Japanese and Chinese, once-daily oral dosing) was ≤ 10 days. The “time to steady state by visual interpretation” value ([10]; Japanese and Chinese, trough concentrations) was “approximately 7 days”, the “renal clearance as share of apparent total clearance” value ([10]; both Japanese and Chinese participants) was “approximately 50%” and the “median time to Cmax” value ([10]; day 10, Japanese and Chinese, range of group medians) was 1.02 to 2.00 h. The half-life ([10]; human, plasma, po) was 50.2 to 57.8 h.
